Measured values: ChEMBL document CHEMBL3091336, “Analogs of the Allosteric Heat Shock Protein 70 (Hsp70) Inhibitor, MKT-077, as Anti-Cancer Agents” (ACS Med Chem Lett, 2013)
Active and inactive are the calls of the source. No cut-off for these calls is given here.

Assays:
[1] = Half life in mouse liver microsomes at 1 uM incubated for 15 mins prior to beta-NADPH addition by LC-MS/MS analysis; type: ADME, Microsome; details: for t1/2: microsomes, 0.25 h, 1 µM; for half-life at 1 µM: liver microsomes
In short: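 Compounds at 1 μM incubated with mouse liver microsomes. Degradation followed by LC–MS and reported as half-life.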

MEF = test: Cytotoxicity against C57BL/6 mouse MEF assessed as growth inhibition after 72 hrs by MTT assay; type: cell-based; details: C57BL/6, MEF
In short: (§1)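 Antiproliferative activity measured by MTT assay. EC50 is the average of triplicate experiments, with error as SEM.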

MCF7 [2] = test: Cytotoxicity against human MCF7 cells assessed as growth inhibition after 72 hrs by MTT assay; type: functional, cell-based; details: MCF7, 72 h; in short: as §1
MDA-MB-231 [3] = test: Cytotoxicity against human MDA-MB-231 cells assessed as growth inhibition after 72 hrs by MTT assay; type: functional, cell-based; details: MDA-MB-231, 72 h; in short: as §1
[4] = molecular target: Heat shock cognate 71 kDa protein (Homo sapiens, UniProt P11142); test: Binding affinity to human HSC70 after 3 hrs by ELISA
[5] = Drug metabolism in mouse liver microsomes assessed as compound life time; type: ADME, Microsome
In short: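 Compounds at 1 μM incubated with liver microsomes from C57BL/6 mice; disappearance of parent compound followed by LC–MS and reported as microsomal lifetime (t1/2, min).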

[6] = Binding affinity to [1H-15N]-DnaK (1 to 388) nucleotide binding domain (unknown origin) at 200 uM by NMR analysis
MCF7 [7] = test: Induction of autophagic flux in human MCF7 cells assessed as decrease in p62 monomer level at 5 to 10 uM after 24 hrs; type: functional, cell-based
MCF7 [8] = test: Induction of autophagic flux in human MCF7 cells assessed as increase in p62 oligomerization at 5 to 10 uM after 24 hrs; type: functional, cell-based
MDA-MB-231 [9] = test: Induction of autophagic flux in human MDA-MB-231 cells assessed as increase in p62 oligomerization at 5 to 10 uM after 24 hrs; type: functional, cell-based
MDA-MB-231 [10] = test: Induction of apoptosis in human MDA-MB-231 cells assessed as PARP cleavage at 10 uM after 48 hrs; type: functional, cell-based
In short: (§2)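 MDA-MB-231 cells treated for 48 h. Cleavage of caspase 3 and PARP detected by Western blot. Representative of duplicate experiments.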

MDA-MB-231 [11] = test: Induction of apoptosis in human MDA-MB-231 cells assessed as caspase-3 cleavage at 10 uM after 48 hrs; type: functional, cell-based; in short: as §2
MDA-MB-231 [12] = test: Induction of autophagic flux in human MDA-MB-231 cells assessed as decrease in p62 monomer level at 5 to 10 uM after 24 hrs; type: functional, cell-based

Chain of Heat shock cognate 71 kDa protein (P11142 whole entry): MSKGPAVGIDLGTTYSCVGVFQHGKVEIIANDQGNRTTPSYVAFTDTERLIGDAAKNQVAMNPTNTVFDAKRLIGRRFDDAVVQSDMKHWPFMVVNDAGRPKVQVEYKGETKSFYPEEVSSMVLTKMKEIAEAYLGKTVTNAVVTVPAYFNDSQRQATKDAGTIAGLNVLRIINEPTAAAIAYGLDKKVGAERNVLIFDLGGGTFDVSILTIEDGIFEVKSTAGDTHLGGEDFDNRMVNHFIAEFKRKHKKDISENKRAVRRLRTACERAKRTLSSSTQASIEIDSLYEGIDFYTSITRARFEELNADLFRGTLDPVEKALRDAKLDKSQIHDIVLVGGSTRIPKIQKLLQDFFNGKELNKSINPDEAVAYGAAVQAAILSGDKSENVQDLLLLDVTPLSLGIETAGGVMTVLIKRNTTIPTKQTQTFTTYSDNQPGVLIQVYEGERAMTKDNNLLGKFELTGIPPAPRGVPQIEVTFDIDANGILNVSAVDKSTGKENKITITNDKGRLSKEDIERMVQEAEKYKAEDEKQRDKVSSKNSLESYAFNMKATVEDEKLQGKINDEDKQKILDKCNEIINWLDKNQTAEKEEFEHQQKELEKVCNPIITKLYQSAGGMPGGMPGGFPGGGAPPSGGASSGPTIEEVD

SMILES	t1/2 [1]	EC50 (MEF) [µM]	EC50 (MCF7 [2]) [µM]	EC50 (MDA-MB-231 [3]) [µM]	other results
CCn1c(=O)/c(=C2\Sc3c(F)cccc3N2C)s/c1=C\c1cccc[n+]1C.[Cl-]	16 min	> 50	8.5	6.2	–
CCn1c(=O)/c(=C2\Sc3cccc(F)c3N2C)s/c1=C\c1cccc[n+]1CC.[Cl-]	ND(Insoluble)	> 30	1	3.8	–
CCn1c(=O)/c(=C2\Sc3ccccc3N2C)s/c1=C\c1cccc[n+]1CCO.[Cl-]	ND(Insoluble)	> 50	6.9	24	–
CCn1c(=O)/c(=C2\Sc3cccc(Cl)c3N2C)s/c1=C\c1scc[n+]1Cc1ccccc1.[Cl-]	–	7	0.8	0.4	half-life at 1 µM [1]: 8.8 min
CCn1c(=O)/c(=C2\Sc3ccccc3N2C)s/c1=C\c1cccc[n+]1C.[Cl-]	–	> 50	5.2	2	half-life at 1 µM [1]: < 5 min
CCn1c(=O)/c(=C2\Sc3ccc(Cl)cc3N2C)s/c1=C\c1scc[n+]1Cc1ccccc1.[Cl-]	ND(Insoluble)	> 30	0.8	0.6	–
CCn1c(=O)/c(=C2\Sc3cc(OC)ccc3N2C)s/c1=C\c1cccc[n+]1C.[Cl-]	–	> 50	11	4	half-life at 1 µM [1]: 10 min
CCn1c(=O)/c(=C2\Sc3ccc(F)cc3N2C)s/c1=C\c1cccc[n+]1C.[Cl-]	23 min	> 50	18	7.7	–
CCn1c(=O)/c(=C2\Sc3ccccc3N2C)s/c1=C\c1cccc[n+]1CCCCCCNC(=O)CCCC[C@@H]1SC[C@@H]2NC(=O)N[C@@H]21	–	–	–	–	Kd [4]: 2 µM
CCn1c(=O)/c(=C2\Sc3ccccc3N2C)s/c1=C\c1cccc[n+]1CC.[Cl-]	–	> 50	2.2	1.4	Time [5]: 4.4 min; half-life at 1 µM [1]: < 5 min
CCn1c(=O)/c(=C2\Sc3c(F)cccc3N2C)s/c1=C\c1cccc[n+]1CC.[Cl-]	ND(Insoluble)	27	0.8	2.8	–
CCn1c(=O)/c(=C2\Sc3cc(Cl)ccc3N2C)s/c1=C\c1cccc[n+]1C.[Cl-]	–	> 50	9.5	8.3	half-life at 1 µM [1]: 8.2 min
CCn1c(=O)/c(=C2\Sc3c(Cl)cccc3N2C)s/c1=C\c1cccc[n+]1CCCCCCNC(=O)CCCC[C@@H]1SC[C@@H]2NC(=O)N[C@@H]21	–	–	–	–	Kd [4]: 2.6 µM
CCn1c(=O)/c(=C2\Sc3c(Cl)cccc3N2C)s/c1=C\c1scc[n+]1Cc1ccccc1.[Cl-]	ND(Insoluble)	> 30	1	0.5	–
CCn1c(=O)/c(=C2\Sc3cc(C(F)(F)F)ccc3N2C)s/c1=C\c1cccc[n+]1CCCCCCNC(=O)CCCC[C@@H]1SC[C@@H]2NC(=O)N[C@@H]21	–	–	–	–	Kd [4]: 1 µM
CN1/C(=c2\s/c(=C\c3cccc[n+]3C)n(Cc3ccccc3)c2=O)Sc2ccccc21.[Cl-]	ND(Insoluble)	> 50	2.9	1.8	–

SMILES	t1/2 [1]	EC50 (MEF) [µM]	EC50 (MCF7 [2]) [µM]	EC50 (MDA-MB-231 [3]) [µM]	other results
CCn1c(=O)/c(=C2\Sc3ccccc3N2C)s/c1=C\c1scc[n+]1Cc1ccccc1.[Cl-]	ND(Insoluble)	6.8	0.6	0.5	–
CCC[n+]1ccccc1/C=c1\s/c(=C2/Sc3ccccc3N2C)c(=O)n1CC.[Cl-]	ND(Insoluble)	> 50	2.8	1.6	–
CCn1c(=O)/c(=C2\Sc3cc(Cl)ccc3N2C)s/c1=C\c1cccc[n+]1CCCCCCNC(=O)CCCC[C@@H]1SC[C@@H]2NC(=O)N[C@@H]21	–	–	–	–	Kd [4]: 1.7 µM
CCn1c(=O)/c(=C2\Sc3cc(F)ccc3N2C)s/c1=C\c1cccc[n+]1CCCCCCNC(=O)CCCC[C@@H]1SC[C@@H]2NC(=O)N[C@@H]21	–	–	–	–	Kd [4]: 1.5 µM
CCn1c(=O)/c(=C2\Sc3ccccc3N2C)s/c1=C\c1scc[n+]1C.[Cl-]	ND(Insoluble)	> 50	0.7	5.1	–
CCn1c(=O)/c(=C2\Sc3ccc(Cl)cc3N2C)s/c1=C\c1cccc[n+]1CCCCCCNC(=O)CCCC[C@@H]1SC[C@@H]2NC(=O)N[C@@H]21	–	–	–	–	Kd [4]: 4 µM
CCn1c(=O)/c(=C2\Sc3ccccc3N2C)s/c1=C\c1cccc[n+]1Cc1ccccc1.[Cl-]	ND(Insoluble)	> 50	1.5	1	–
CCn1c(=O)/c(=C2\Sc3ccccc3N2C)s/c1=C\c1cc[n+](C)cc1.[Cl-]	ND(Insoluble)	> 50	19	1.7	–
CCn1c(=O)/c(=C2\Sc3cc(Cl)ccc3N2C)s/c1=C\c1scc[n+]1Cc1ccccc1.[Cl-]	37 min	24	0.7	0.4	Activity [6]: Active; Activity (MCF7 [7]): Active; Activity (MCF7 [8]): Active; Activity (MDA-MB-231 [9]): Active; Activity (MDA-MB-231 [10]): Active; Activity (MDA-MB-231 [11]): Active; Activity (MDA-MB-231 [12]): Active
CCn1c(=O)/c(=C2\Sc3cccc(F)c3N2C)s/c1=C\c1cccc[n+]1C.[Cl-]	15 min	> 50	2.2	4	–
CCn1c(=O)/c(=C2\Sc3cc(F)ccc3N2C)s/c1=C\c1cccc[n+]1C.[Cl-]	7.7 min	> 50	6.2	5.6	–
CCn1c(=O)/c(=C2\Sc3cc(OC)ccc3N2C)s/c1=C\c1cccc[n+]1CCCCCCNC(=O)CCCC[C@@H]1SC[C@@H]2NC(=O)N[C@@H]21	–	–	–	–	Kd [4]: 5.4 µM
CCn1c(=O)/c(=C2\Sc3ccc(OC)cc3N2C)s/c1=C\c1cccc[n+]1CCCCCCNC(=O)CCCC[C@@H]1SC[C@@H]2NC(=O)N[C@@H]21	–	–	–	–	Kd [4]: 0.9 µM
CCn1c(=O)/c(=C2\Sc3ccc(F)cc3N2C)s/c1=C\c1cccc[n+]1CCCCCCNC(=O)CCCC[C@@H]1SC[C@@H]2NC(=O)N[C@@H]21	–	–	–	–	Kd [4]: 2.3 µM
CCn1c(=O)/c(=C2\Sc3c(F)cccc3N2C)s/c1=C\c1cccc[n+]1CCCCCCNC(=O)CCCC[C@@H]1SC[C@@H]2NC(=O)N[C@@H]21	–	–	–	–	Kd [4]: 1.9 µM

Continued, in another order:

t1/2 [1]	SMILES	EC50 (MEF) [µM]	EC50 (MCF7 [2]) [µM]	EC50 (MDA-MB-231 [3]) [µM]	other results
ND(Insoluble)	CCn1c(=O)/c(=C2\Sc3c(Cl)cccc3N2C)s/c1=C\c1cccc[n+]1C.[Cl-]	> 50	5.2	4.1	–
ND(Insoluble)	CCn1c(=O)/c(=C2\Sc3ccccc3N2C)s/c1=C\c1nccc[n+]1C.[Cl-]	> 50	9.1	5.8	–
ND(Insoluble)	CCn1c(=O)/c(=C2\Sc3ccc(F)cc3N2C)s/c1=C\c1cccc[n+]1CC.[Cl-]	> 30	2.4	13	–
ND(Insoluble)	CCn1c(=O)/c(=C2\Sc3ccc(OC)cc3N2C)s/c1=C\c1cccc[n+]1C.[Cl-]	> 50	14	2.8	–
ND(Insoluble)	CCn1c(=O)/c(=C2\Sc3cc(C(F)(F)F)ccc3N2C)s/c1=C\c1cccc[n+]1C.[Cl-]	> 50	> 30	19	–
ND(Insoluble)	CCn1c(=O)/c(=C2\Sc3cccc(Cl)c3N2C)s/c1=C\c1cccc[n+]1C.[Cl-]	> 50	7.8	4.4	–
ND(Insoluble)	CCn1c(=O)/c(=C2\Sc3ccc(Cl)cc3N2C)s/c1=C\c1cccc[n+]1C.[Cl-]	> 50	28	4.6	–
ND(Insoluble)	C=CCn1c(=O)/c(=C2\Sc3ccccc3N2C)s/c1=C\c1cccc[n+]1C.[Cl-]	> 50	8.4	3.6	–
ND(Insoluble)	CCn1c(=O)/c(=C2\Sc3ccc(C(F)(F)F)cc3N2C)s/c1=C\c1cccc[n+]1C.[Cl-]	> 50	> 30	21	–
ND(Insoluble)	CCn1c(=O)/c(=C2\Sc3ccccc3N2C)s/c1=C\c1scc[n+]1CC.[Cl-]	> 30	0.8	2.2	–
ND(Insoluble)	CCn1c(=O)/c(=C2\Sc3cc(F)ccc3N2C)s/c1=C\c1cccc[n+]1CC.[Cl-]	> 30	0.9	8.3	–
